Shown are actives, neighbours in structure and some others; about 1.1% of the full set was active somewhere.
Furin inh: human furin inhibitors, primary screen, biochemical, fluorescence intensity; P09958; purified furin, fluorogenic substrate cleavage; inhibition, % at 20 µM or 30 µM; actives 0.061% (n = 220,000); in the data active = inhibition above about 25%
p47phox inh: p47phox/p22phox peptide binding inhibitors, primary screen, biochemical, uHTS, NADPH oxidase regulatory subunit; fluorescence polarization, 2 h; inhibition, % at 24.7 µM; Neutrophil cytosol factor 1 (Homo sapiens), P14598; actives 0.53% (n = 220,000);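 active = inhibition above about 30%, limit read from the data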;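 note: 0% = p47phox with labelled peptide and 100% = labelled peptide alone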
Target sequence (P14598 whole entry, looked up): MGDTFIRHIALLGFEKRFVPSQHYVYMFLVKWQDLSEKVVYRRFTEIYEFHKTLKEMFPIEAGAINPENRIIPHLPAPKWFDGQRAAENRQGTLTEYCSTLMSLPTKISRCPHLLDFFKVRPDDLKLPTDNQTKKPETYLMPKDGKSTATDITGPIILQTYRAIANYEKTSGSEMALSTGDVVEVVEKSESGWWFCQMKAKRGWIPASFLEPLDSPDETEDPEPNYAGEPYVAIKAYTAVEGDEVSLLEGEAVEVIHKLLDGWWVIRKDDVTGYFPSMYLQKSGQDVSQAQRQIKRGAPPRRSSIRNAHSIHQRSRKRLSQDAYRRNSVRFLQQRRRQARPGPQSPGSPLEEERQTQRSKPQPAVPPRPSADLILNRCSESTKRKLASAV
m-calpain inh: inhibitors of pig calpain II, primary screen, biochemical, fluorogenic peptide substrate, 1536-well. inhibition, % at 16 µM. actives 0.37% (n = 220,000). purified calpain II, 30 min;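 active = inhibition above about 50%, limit read from the data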
RBBP9 inh: human RBBP9 inhibitors, primary screen, biochemical, fluorescence polarization, FP-Rh probe, HTS; AID 1515, 2009; recombinant RBBP9; inhibition, % at 7.94 µM; actives 0.2% (n = 220,000); Serine hydrolase RBBP9 (Homo sapiens), O75884;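 active = inhibition above the campaign mean of all tested compounds plus 3 SD, cut at about 14% in these data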;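 note: plate controls were DMSO wells with RBBP9 for no effect and wells lacking RBBP9 protein for full effect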
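System: RBBP9 protein / Quantity: 2.5 µM RBBP9 dispensing solution, before mixing / Also added: Serine-hydrolase probe FP-Rh, 375 nM pre-mixing / Dosing: 7.94 µM single dose, 0.794% DMSO / Timing: enzyme-compound preincubation 30 min, then probe labeling 45 min, 25 °C / Signal: FP readout at 525/598 nm / Controls: DMSO-treated enzyme wells and wells lacking RBBP9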
An asterisk follows results filed as active.

What do the screens show for `CCOc1ccc(N2C(=O)c3cccnc3C2Nc2ccc(Cl)cc2)cc1` (stereo not drawn)?
Furin inh: -20; p47phox inh: -22; m-calpain inh: -11; RBBP9 inh: -3

How did CCOc1ccc(C(=O)Nc2ccc(Cc3ccncc3)cc2)cc1Br do in these assays?
Furin inh: -27; p47phox inh: -11; m-calpain inh: 0; RBBP9 inh: -13

How did Cn1c(N)c(C(=O)COC(=O)CCc2ccccc2)c(=O)n(C)c1=O do in these assays?
Furin inh: -29; p47phox inh: -2; m-calpain inh: 14; RBBP9 inh: -6

Results for CCC(=O)NC(c1ccc(OC)c(OC)c1)c1cc(Cl)c2cccnc2c1O (stereo not drawn) ?
Furin inh: 18; p47phox inh: 40*; m-calpain inh: 10; RBBP9 inh: 1

Results for c1ccc(CSc2ccc(-c3cccnc3)nn2)nc1 ?
Furin inh: -22; p47phox inh: 11; m-calpain inh: 7; RBBP9 inh: -13

Results for CCOC(=O)C1CCCN(C(=O)Nc2ccccc2)C1 (stereo not drawn) ?
Furin inh: -23; p47phox inh: -21; m-calpain inh: 20; RBBP9 inh: -9

Results for CCOc1ccc(C(=O)Nc2ccc(N3CCN(C)CC3)cc2)cc1Br ?
Furin inh: 26*; p47phox inh: -2; m-calpain inh: -10; RBBP9 inh: 4

How did COc1cccc(C(=O)Nc2cccc(-c3nnc(-c4ccco4)o3)c2)c1 do in these assays?
Furin inh: -5; p47phox inh: -25; m-calpain inh: 56*; RBBP9 inh: -11

What do the screens show for `CCN=C1S/C(=C\c2ccc(O)c(OCC)c2)C(=O)N1CC`?
Furin inh: -7; p47phox inh: -17; m-calpain inh: 10; RBBP9 inh: -3

How did Cn1c(-c2cccc([N+](=O)[O-])c2)cnc1NCc1ccc(C#N)cc1 do in these assays?
Furin inh: -18; p47phox inh: 10; m-calpain inh: -10; RBBP9 inh: 2

What do the screens show for `COc1ccc(N2CCN(c3nc(NC(C)(C)C)nc(N4CCCCC4)n3)CC2)cc1`?
Furin inh: -19; p47phox inh: -14; m-calpain inh: 65*; RBBP9 inh: -9

Results for O=C(O)c1cccc(N/N=C/C2=C(Cl)c3cc(Cl)ccc3SC2)c1 ?
Furin inh: -3; p47phox inh: 1; m-calpain inh: 58*; RBBP9 inh: 3

How did O=C(c1cccc2ccccc12)C1CCCN(C(=O)c2ccc(N3CCOCC3)cc2)C1 (stereo not drawn) do in these assays?
Furin inh: -27; p47phox inh: -24; m-calpain inh: -37; RBBP9 inh: -4

What do the screens show for `COCCNC(=O)c1sc2ncn(CC(=O)Nc3ccc(C)c(Cl)c3)c(=O)c2c1C`?
Furin inh: -24; p47phox inh: -1; m-calpain inh: -1; RBBP9 inh: -10

What do the screens show for `CC(C)(C)NC(=O)C(c1ccncc1)N(C(=O)c1csnn1)c1cccc2ccccc12` (stereo not drawn)?
Furin inh: -8; p47phox inh: 0; m-calpain inh: 2; RBBP9 inh: -14

How did c1csc(-c2nn3c(Cn4cnc5ccccc54)nnc3s2)c1 do in these assays?
Furin inh: -11; p47phox inh: 7; m-calpain inh: -9; RBBP9 inh: -2

What do the screens show for `CC(=O)Nc1cc(-c2ccc(Cl)cc2)nn1-c1ccccc1`?
Furin inh: 28*; p47phox inh: 1; m-calpain inh: -14; RBBP9 inh: 0

What do the screens show for `O=c1[nH]c2ccccc2c(O)c1O`?
Furin inh: -23; p47phox inh: -1; m-calpain inh: -175; RBBP9 inh: 16*

Results for O=CN1CCN(C(=O)c2ccc(-c3nc4ccccc4s3)s2)CC1 ?
Furin inh: 8; p47phox inh: -8; m-calpain inh: -58; RBBP9 inh: -10

What do the screens show for `Cc1ccc(-c2nn(CC(=O)NCc3cc(-c4nn(C)c(=O)c5ccccc45)ccc3C)c(=O)c3ccccc23)cc1`?
Furin inh: -22; p47phox inh: 59*; m-calpain inh: -53; RBBP9 inh: 1

Results for Cc1[nH]c2c(C)cccc2c1CC(=O)O ?
Furin inh: -16; p47phox inh: -11; m-calpain inh: -32; RBBP9 inh: -1

Results for NC(=O)NC(=O)COC(=O)/C=C/c1cccs1 ?
Furin inh: -14; p47phox inh: 2; m-calpain inh: 7; RBBP9 inh: 2

Results for CCOC(=O)c1cccc(N2C(=O)c3ccccc3S2(=O)=O)c1 ?
Furin inh: -17; p47phox inh: 81*; m-calpain inh: -2; RBBP9 inh: 6

Screening results as filed in PubChem.
